Assay outcomes (PubChem)
NPY-Y1 PAM-ag: NPY-Y1 receptor potentiators or agonists, primary screen, cell-based | Neuropeptide Y receptor type 1 (Homo sapiens), P25929 | NPY-Y1 expressing cells, potentiator/agonist activation | activation, % at 3.6 µM | hit rate 0.37% among 220,000; in the data active = activation above about 33%, passing the limit was not always enough;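 note: cells stimulated with NPY at EC10 then isoproterenol at EC100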
Target sequence (P25929 whole entry, looked up): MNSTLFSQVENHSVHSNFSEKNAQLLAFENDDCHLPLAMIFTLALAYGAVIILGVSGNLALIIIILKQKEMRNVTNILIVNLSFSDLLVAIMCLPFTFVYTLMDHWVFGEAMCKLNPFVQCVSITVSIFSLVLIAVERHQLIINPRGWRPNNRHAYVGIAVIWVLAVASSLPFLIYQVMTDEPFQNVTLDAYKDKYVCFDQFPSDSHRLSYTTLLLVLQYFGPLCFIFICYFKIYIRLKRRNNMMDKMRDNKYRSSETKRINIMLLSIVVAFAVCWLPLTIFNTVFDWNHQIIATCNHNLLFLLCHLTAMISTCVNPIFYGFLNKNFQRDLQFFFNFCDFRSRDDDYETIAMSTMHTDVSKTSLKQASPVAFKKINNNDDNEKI
NPY-Y2 PAM-ag: NPY-Y2 potentiators or agonists, primary screen, cell-based | Neuropeptide Y receptor type 2 (Homo sapiens), P49146 | cells expressing NPY-Y2, potentiator/agonist read-out | activation, % at 3.6 µM | hit rate 0.45% among 220,000; in the data active = activation above about 27%;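 note: cells stimulated with NPY near EC25 plus isoproterenol at EC100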
NPY Y1 blocker: NPY-Y1 receptor antagonists, primary screen, cell-based. Neuropeptide Y receptor type 1 (Homo sapiens), P25929. HEK293-CNG Y1 cells, membrane potential fluorescence; NPY at EC95, then isoproterenol. inhibition, % at 3.6 µM. hit rate 1% among 200,000. AID 1040, 2008;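 active = inhibition above the campaign mean inhibition of all tested compounds plus 3 SD, cut at about 20% in these data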
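Assay system: HEK293 cells with Y1 receptor plus CNG channel | Probe or stimulus: NPY (25 nM), isoproterenol (1 µM), Ro 20-1724 (25 µM) | Timing: Compound incubation 1 h at room temperature, readout 45 min post-stimulation | Measured by: Membrane-potential fluorescent dye readout | Benchmarks: High control isoproterenol alone, low control NPY with isoproterenol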
NPY-Y2 antag: NPY-Y2 receptor antagonists, primary screen, cell-based; AID 793, 2007; NPY-Y2 expressing cells, antagonist mode; hit rate 0.99% among 140,000; inhibition, % at 2.7 µM; Neuropeptide Y receptor type 2 (Homo sapiens), P49146; in the data active = inhibition above about 17%
Of the large screens only hits and unclear results are named; the others gave an inactive call. Sampled rows, rich in hits. Any-hit rate of the full collection: about 1.8%.

CC(C)(C)c1nn(-c2ccccc2)c2[nH]c(=O)c(CNCc3ccco3)cc12	none
O=C(COc1ccccc1Br)Nc1ccccc1C(F)(F)F	none (no result: NPY-Y2 antag)
COc1ccc(C)cc1NC(=O)COC(=O)C1CCN(C(=O)c2ccc(Cl)cc2)CC1	NPY-Y1 PAM-ag 86.2, NPY-Y2 PAM-ag 89.6 (no result: NPY-Y2 antag)
O=c1cc(O)nc(-c2ccc(Cl)cc2)s1	none (no result: NPY-Y2 antag)
Cc1cccc(OCc2nc(C#N)c(N3CC(C)CC(C)C3)o2)c1 (stereo unspecified)	NPY Y1 blocker 56, NPY-Y2 antag 18
O=c1ccc2ccc(OCc3nnc(-c4ccccc4Br)o3)cc2o1	none
CCN(CC)CC(=O)c1ccc(-c2ccccc2)cc1	none
O=C1CSC(c2ccc3c(c2)OCO3)N1c1ccc(Oc2ccccc2)cc1 (stereo unspecified)	none
Cn1c(=O)c2c(nc(NCCCN3CCOCC3)n2Cc2ccc(Cl)cc2)n(C)c1=O	none
COc1ccc2nc3cc(Cl)ccc3c(Nc3cc(C(C)C)c(O)cc3C)c2c1	NPY-Y1 PAM-ag 62, NPY-Y2 PAM-ag 59 (no result: NPY Y1 blocker, NPY-Y2 antag)
Oc1ccc(Oc2ccc3c(C(F)(F)F)cc(C(F)(F)F)nc3n2)cc1	NPY-Y1 PAM-ag 39.7, NPY-Y2 PAM-ag 49.1
CC(C)NCC(O)COc1ccc(CCOCC2CC2)cc1 (stereo unspecified)	NPY-Y1 PAM-ag 96, NPY-Y2 PAM-ag 92
CC(C)CC(c1nnnn1C(C)(C)C)N1CCN(C2CCCC2)CC1 (stereo unspecified)	none
O=C(O)COc1ccc2c(-c3ccccc3)cc(=O)oc2c1	NPY Y1 blocker 20
O=C(O)CCc1ccc(-c2ccc(F)cc2)n1Cc1ccco1	NPY-Y1 PAM-ag 80, NPY-Y2 PAM-ag 71
CCN(CC)c1ccc(C2=NNC(=O)CC2C)cc1[N+](=O)[O-] (stereo unspecified)	NPY Y1 blocker 64, NPY-Y2 antag 71
COc1ccc(Cl)cc1NC(=O)c1ccco1	none
Cc1ccc(Nc2nnc(SCC(=O)NC(Cc3c[nH]c4ccccc34)C(=O)O)s2)cc1 (stereo unspecified)	none (no result: NPY-Y2 antag)
CCN1CCN(CC(O)COc2ccc3c(c2)CCC3)CC1 (stereo unspecified)	none
CCc1ccc(C(C(=O)NC(C)(C)CC)N(Cc2ccco2)C(=O)Cn2nnc3ccccc32)cc1 (stereo unspecified)	NPY Y1 blocker 54, NPY-Y2 antag 51
CC1CC(=O)NN=C1c1cccs1 (stereo unspecified)	none (no result: NPY Y1 blocker, NPY-Y2 antag)
COc1ccc(OC)c(C2C(C#N)=C(N)Oc3cc(N)ccc32)c1 (stereo unspecified)	none
CCCCCCCC(=O)NC1=NC(=O)C(C)(C)S1	none (no result: NPY Y1 blocker, NPY-Y2 antag)
O=C(N/N=C/c1ccccc1)c1ccc(N2CCOCC2)c([N+](=O)[O-])c1	none
O=C(NCCCN1CCCC1=O)c1ccc(Cl)c(Cl)c1	none (no result: NPY-Y2 antag)
CC(C)CN(C)C(=O)CCc1nnc(Cc2cccc(C(F)(F)F)c2)o1	none (no result: NPY-Y2 antag)
Cc1ccc2nc(SC(C)C(=O)N3CC(C)OC(C)C3)[nH]c2c1 (stereo unspecified)	NPY Y1 blocker 20.9 (no result: NPY-Y2 antag)
c1ccc(C[n+]2cccc3c4ccccc4ccc32)cc1	NPY-Y2 PAM-ag 36
O=C(c1ccco1)N(CCCN1CCOCC1)c1nc(-c2ccc(Cl)cc2)cs1	NPY Y1 blocker 41, NPY-Y2 antag 30
Cc1cccc(NC(=O)CCC(=O)OCC(=O)c2ccc(Oc3ccc([N+](=O)[O-])cc3)cc2)c1	NPY-Y1 PAM-ag 52.9, NPY-Y2 PAM-ag 47.5
COC(=O)c1cc(=O)n2c(sc3ccccc32)c1C#N	none (no result: NPY Y1 blocker, NPY-Y2 antag)
CSc1nc(-c2ccco2)nn1S(=O)(=O)c1ccccc1	NPY Y1 blocker 24
COc1ccc(OC)c(-c2[nH]nc3c2C(c2ccco2)C(C#N)=C(N)O3)c1 (stereo unspecified)	NPY Y1 blocker 48, NPY-Y2 antag 28
O=c1c2ccccc2nnn1CSc1ccc2ccccc2n1	none
C=CCn1cc(/C=N/Nc2nc3ccccc3[nH]2)c2ccccc21	NPY-Y1 PAM-ag 48, NPY-Y2 PAM-ag 47
COc1ccc2cc3cc(C(=O)NCCN4CCN(c5ccccc5F)CC4)oc3nc2c1	none
COc1ccc(N2CCN(c3oc(COc4ccccc4Cl)nc3C#N)CC2)cc1	NPY Y1 blocker 42, NPY-Y2 antag 25
COc1ccc(C[C@H]2CN3C(=NC[C@@H]3C(C)C)N2CCNC(=O)CCC2CCCCC2)cc1	none (no result: NPY-Y2 antag)
CCOC(=O)c1c(CSc2ccccc2)n(C)c2cc(Br)c(O)c(CN(C)C)c12	none (no result: NPY Y1 blocker, NPY-Y2 antag)
COc1cccc(-n2cnc3sc(C)cc3c2=O)c1	none (no result: NPY-Y2 antag)
O=C(O)COc1ccc(F)cc1Br	none (no result: NPY Y1 blocker, NPY-Y2 antag)
c1ccc2c(c1)nnn2-c1ncnc2sc3c(c12)CCCC3	none
COC(=O)[C@@]1(Cc2ccc(F)cc2)[C@H]2c3cc(C(=O)N(C)C)n(Cc4ccccc4)c3C[C@H]2CN1C(=O)c1ccccc1	NPY Y1 blocker 32, NPY-Y2 antag 21
CC1CC(=O)NN=C1c1ccc(NCCO)c([N+](=O)[O-])c1 (stereo unspecified)	NPY Y1 blocker 77.8, NPY-Y2 antag 77.6
COc1cc(-c2cc(C(=O)NN3CCN(C)CC3)c3ccccc3n2)cc(OC)c1OC	none
NC(=O)c1cccn1Cc1ccccc1Cl	none
O=[N+]([O-])c1cccc(-c2nc(-c3cccs3)c(-c3cccs3)[nH]2)c1	none
Cc1cc(C)nc(NC(=O)c2ccc(C)c([N+](=O)[O-])c2)n1	none
Cc1ccc(NC(=O)C2=C(c3ccccc3)S(=O)(=O)CCS2(=O)=O)cc1	NPY-Y1 PAM-ag 56, NPY-Y2 PAM-ag 55 (no result: NPY-Y2 antag)
Cc1c(Cl)cccc1NC(=S)N1CCN(Cc2ccc3c(c2)OCO3)CC1	NPY-Y1 PAM-ag 53, NPY-Y2 PAM-ag 33
CCOC(=O)c1c(C)n(C)c2ccc(O)c(CN(C)C)c12	NPY-Y1 PAM-ag 75, NPY-Y2 PAM-ag 70
CC(C)(C)c1ccc(-c2nc3n(c(=O)c2C#N)CCS3)cc1	none (no result: NPY-Y2 antag)
CCCCC(c1nnnn1C1CCCC1)N1CCN(C2CCCCC2)CC1 (stereo unspecified)	NPY Y1 blocker 36.7, NPY-Y2 antag 26.0
O=c1[nH]c(CSc2ncnc3sc(-c4ccccc4)cc23)nc2ccccc12	none (no result: NPY Y1 blocker, NPY-Y2 antag)
COc1cccc(NC(=O)c2ccc(NC(C)=O)cc2)c1	none
COc1ccc(OC)c(CC(NC(C)=O)C(=O)NC2CCN(c3nc(OC)nc(OC)n3)CC2)c1 (stereo unspecified)	none (no result: NPY-Y2 antag)
COc1ccc(-c2noc(-c3ccccc3C(=O)Nc3cccc(OC)c3)n2)cc1	NPY Y1 blocker 43, NPY-Y2 antag 24
CCC(C)(C)NC(=O)C(c1ccccc1F)N(Cc1ccco1)C(=O)Cn1nnc2ccccc21 (stereo unspecified)	NPY Y1 blocker 96, NPY-Y2 antag 73
CC(NC(=O)c1ccnn1C)C1CCCO1 (stereo unspecified)	none (no result: NPY-Y2 antag)
Cc1ccc(S(=O)(=O)N2CCC(C(=O)Nc3nnc(-c4ccco4)s3)CC2)cc1	NPY-Y1 PAM-ag 44, NPY-Y2 PAM-ag 52
CCOc1ccccc1NC(=O)c1ccccc1-c1nc(-c2ccccc2)no1	NPY Y1 blocker 25, NPY-Y2 antag 18
O=C(c1cccc(C(F)(F)F)c1)C1CCCN(Cc2cccn2-c2ncccn2)C1 (stereo unspecified)	NPY Y1 blocker 33 (no result: NPY-Y2 antag)
C(=C\c1ccccc1)/CSc1nnc(-c2ccccn2)n1Cc1ccco1	NPY Y1 blocker 21.4, NPY-Y2 antag 19.8
